Shown are actives, neighbours in structure and some others; about 3.7% of the full set was active somewhere.
KCNK3 inh = human KCNK3 channel inhibition, primary screen. O14649. CHO-KCNK3 thallium flux, FluxOR fluorescence; hits give low values. B-score at 10 µM. 340,000 compounds, 0.84% hits. AID 602410;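 active = B-score under library mean minus 4 SD, starting fluorescence ratio at most library mean plus 5 SD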;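 also: more negative B-score means stronger inhibition of thallium flux through KCNK3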
Target sequence (O14649 whole entry, looked up): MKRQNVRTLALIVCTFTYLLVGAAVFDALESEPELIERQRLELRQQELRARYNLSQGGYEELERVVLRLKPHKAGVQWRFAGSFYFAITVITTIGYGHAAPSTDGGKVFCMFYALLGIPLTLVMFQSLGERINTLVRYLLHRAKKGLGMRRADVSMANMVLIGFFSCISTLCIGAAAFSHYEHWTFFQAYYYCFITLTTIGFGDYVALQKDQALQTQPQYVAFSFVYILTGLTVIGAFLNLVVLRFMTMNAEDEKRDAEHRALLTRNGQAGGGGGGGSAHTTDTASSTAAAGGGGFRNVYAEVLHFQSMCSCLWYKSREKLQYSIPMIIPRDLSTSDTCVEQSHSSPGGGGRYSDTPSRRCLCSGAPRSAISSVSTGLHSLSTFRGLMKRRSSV
Kir21 inh = Kir2.1 (mouse) channel inhibition | HEK293-Kir2.1, FluxOR thallium flux fluorescence; hits give low values | B-score at 10 µM | 310,000 compounds, 0.85% hits | AID 1672;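 active = fluorescence ratio B-score at or below minus 3 SD of library scores, with starting-brightness B-score within 2 SD, cut at about -4.2 in these data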;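 also: channel flux triggered by added potassium and thallium sulfate stimulus; B-score of peak minus minimum fluorescence over baseline after thallium stimulus; more negative B-score means stronger Kir2.1 block with less thallium influx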
KCNQ1 block = human KCNQ1 channel inhibition. 310,000 compounds, 1.3% hits. B-score at 10 µM. CHO-K1 KCNQ1, FluxOR thallium flux fluorescence; hits give high values. AID 2642. P51787;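 active = compounds whose thallium flux B-score, printed positive for inhibition, exceeds three library SD while starting fluorescence stays within three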;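 also: channel opened by potassium depolarization with thallium stimulus after 20 min compound exposure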
hERG protect = hERG (human) protection from proarrhythmic block; activation (rescue from dofetilide block), less the hit threshold, % at 10 µM; AID 1511; CHO-hERG, FluxOR thallium flux, dofetilide IC70 present; 310,000 compounds, 0.51% hits;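 active = activation above the mean of controls blocked by dofetilide plus 5 SD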;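 also: thallium influx through hERG after potassium depolarization seen as dye fluorescence rise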
KCNK9 block = inhibitors of human KCNK9 two-pore domain potassium channel; 310,000 compounds, 1.2% hits; AID 488922; B-score at 10 µM; HEK293 KCNK9, FluxOR thallium flux fluorescence; hits give low values; Q9NPC2;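 active = ratio B-score over 3 SD below the library mean, with starting fluorescence within 5 SD of its mean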;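 also: negative B-score means less thallium flux so channel inhibition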
KCNQ1 act = potentiators or activators of human KCNQ1 potassium channel. B-score at 10 µM. 310,000 compounds, 0.35% hits. CHO-K1 KCNQ1, thallium flux FluxOR fluorescence; hits give high values. AID 2648. P51787;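 active = fluorescence ratio B-score, a plate-corrected score, at least three library SD, with initial intensity B-score within 5 SD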
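Test system: CHO-K1 cells stably expressing KCNQ1 / Medium: assay buffer / Also added: depolarizing K+/Tl+ stimulus, K2SO4 and Tl2SO4 each 12.5 mM in 5x stock / Incubation: 90 min dye loading and 20 min compound exposure, both at room temperature / Signal: thallium influx via FluxOR fluorescence, kinetic imaging / Evaluation: B score of baseline-normalized fluorescence ratio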
KCNK9 block conf = human KCNK9 inhibitor confirmation; shares compounds with KCNK9 block; 4,900 compounds, 43% hits; AID 492992; inhibition, % at 10 µM; HEK293 KCNK9 cells, FluxOR thallium flux fluorescence;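 active = thallium signal inhibited by more than 5 SD of the compound-free buffer control wells, on both duplicate plates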;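 also: 0% = assay buffer control wells without compound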
Kir2-1 spec = mouse Kir2.1 off-target activity of KCNK9 modulators; shares compounds with KCNK9 block; Kir2.1 cells, FluxOR thallium flux fluorescence; inhibition, % at 10 µM; 4,900 compounds, 4% hits; AID 492993;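 active = thallium signal drop more than 5 SD beyond the mean of the no-compound control wells, seen in both duplicate plates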;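 also: signal is fluorescence rise after thallium addition divided by baseline fluorescence; plate controls were assay buffer only for no effect and full block by chlorpromazine control for full effect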
HEK293 Tl ctr = second counter-screen for KCNK9 modulators: effect in non-induced cells; 4,900 compounds, 40% hits; non-induced KCNK9-HEK293, FluxOR thallium flux; inhibition, % at 10 µM; shares compounds with KCNK9 block;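 active = thallium signal drop beyond 5 SD of the untreated control mean, on both duplicate plates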;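 also: plate controls were buffer only IC0 wells for no effect and SID17386958 at its maximal inhibitory level for full effect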
An asterisk follows results filed as active; i = inactive; nt = not tested or not shown.

SMILES	KCNK3 inh	Kir21 inh	KCNQ1 block	hERG protect	KCNK9 block	KCNQ1 act	KCNK9 block conf	Kir2-1 spec	HEK293 Tl ctr
COc1ccc(Cl)cc1NC(=O)CN(C)C(=O)/C=C/c1ccco1	i	nt	nt	nt	nt	nt	nt	nt	nt
Brc1cccc(CN2CCN(c3ncccn3)CC2)c1	i	2	i	-13	i	i	nt	nt	nt
COc1ccccc1-c1ccc(SCc2ccc(C)cc2)nn1	i	0.47	i	-24	i	i	i	i	i
COC(=O)c1cc(=O)n(Cc2ccc(OC)cc2)c(=NCc2ccc(OC)cc2)s1	i	1.6	i	-15	i	i	i	i	i
CCCCCN1C=CC=C/C1=C\C=C(C#N)C#N	i	0.1	i	-3	i	i	nt	nt	nt
Cc1cccc(OCC(=O)O/N=C(\N)c2ccc(Br)cc2)c1	i	0.72	i	-12	i	i	nt	nt	nt
COc1ccccc1CNC(=O)CSCc1cnn(-c2ccccc2)c1-n1cccc1	i	-5.8*	i	-10	i	i	i	i	i
CCOc1ccc2[nH]c(=O)c(CN(Cc3cccs3)Cc3nnnn3C(C)(C)CC)cc2c1	-9.9*	-2.2	i	-18	-9.7*	i	34%*	i	i
O=C(CSc1ccc([N+](=O)[O-])cc1)NNC(=O)c1ccccc1F	i	-1.4	i	-1	i	i	nt	nt	nt
O=C(/C=C/NNC(=O)c1cccc(Br)c1)c1cccc(Br)c1	-9*	1.4	i	-15	-9*	i	38%*	i	34%*
CC(CNC(=O)CN1C(=O)NC2(CCOc3ccccc32)C1=O)c1ccccc1 (centres undefined)	i	nt	nt	nt	nt	nt	nt	nt	nt
CN(C)c1cc2c(cc1NC(=O)c1ccccc1Cl)n(C)c(=O)n2C	i	3.3	i	-7	i	i	nt	nt	nt
COc1ccc2c(c1)-c1nc(NC(=O)c3ccco3)sc1CC2	i	0.71	i	-8	-11*	i	48%*	i	i
Fc1ccccc1COc1ccc(-c2nnn(Cc3ccccc3F)n2)cc1	i	-0.1	i	-6	i	i	i	i	i
Cc1sc2ncnc(NCC(c3ccco3)N(C)C)c2c1C (centres undefined)	i	-0.8	i	0	i	i	nt	nt	nt
Cc1ccc(CSc2sc(C(=O)c3ccccc3)c(N)c2C#N)cc1	i	0.14	i	-6	-9*	i	36%*	i	42%*
O=C(CSc1nnc(NC2CC2)s1)NN1C(=O)NC2(CCCCC2)C1=O	i	nt	nt	nt	nt	nt	nt	nt	nt
CC(=O)Nc1ccc(NC(=O)CSc2nnc(NC(=O)c3cccc(F)c3)s2)cc1	i	-0.71	i	-4	i	i	nt	nt	nt
CC(=O)N1c2ccccc2Sc2ccccc21	i	-1.3	i	-5	i	i	nt	nt	nt
Cc1ccc(C)c(N2N=C(C(=O)Nc3ccc(N4CCOCC4)cc3)CCC2=O)c1	i	nt	nt	nt	nt	nt	nt	nt	nt
CCOC(=O)C1=C(C)N=C2SC(C)C(=O)N2C1c1cccc(F)c1 (centres undefined)	i	-0.02	6*	-14	-17*	i	64%*	i	60%*
Cc1cc(C)cc(C(=O)N(CCc2ccccc2)C2CC3CCC(C2)N3C)c1 (centres undefined)	i	-0.95	i	-4	i	i	i	i	i
COCC(C)N1CCC(Oc2ccc(C(=O)N3CCCC3)cc2)CC1 (centres undefined)	i	0.12	i	-1	i	i	nt	nt	nt
Cc1ccccc1C(=O)NNC(=O)C1CCN(C(=O)Nc2ccccc2)CC1	i	1.6	i	-13	i	i	nt	nt	nt
CCn1c2c(c3cc(OCC(C)C)ccc31)CCCC2=O	i	0.9	i	-3	i	i	i	i	i
SMILES	KCNK3 inh	Kir21 inh	KCNQ1 block	hERG protect	KCNK9 block	KCNQ1 act	KCNK9 block conf	Kir2-1 spec	HEK293 Tl ctr
COc1ccccc1NC(=O)/C(=C/c1cccc([N+](=O)[O-])c1)c1ccccc1	i	0.38	6*	-10	-8.6*	i	54%*	i	38%*
COc1ccc(NC(=O)c2cc(-c3cccnc3)nc3c(C)c(C)ccc23)c(OC)c1	i	0.18	i	-18	i	i	i	i	i
O=C(O)CSc1cc(NS(=O)(=O)c2ccc(Br)cc2)c2ccccc2c1O	i	1.3	i	-7	i	i	i	i	28%*
COc1ccc(Br)cc1/C=C/C(=O)Nc1ccc2ccccc2c1	i	0.24	i	-10	i	i	nt	nt	nt
COc1ccc(C(=O)/C(C#N)=N/Nc2cccc([N+](=O)[O-])c2)cc1	i	-0.22	i	-16	i	i	nt	nt	nt
CCn1nnnc1SCC(=O)N(C)C1CCS(=O)(=O)C1 (centres undefined)	i	nt	nt	nt	nt	nt	nt	nt	nt
CC(OC(=O)c1ccccc1NS(=O)(=O)c1cccc(C(F)(F)F)c1)C(=O)N(C)Cc1ccccc1 (centres undefined)	i	1.5	i	-9	-13*	i	64%*	i	31%*
COc1ccc(C(=O)NC(=S)Nc2ccc(CN3CCOCC3)cc2)cc1Cl	i	0.94	i	-14	i	i	i	i	i
COc1ccc(/C=C(\NC(=O)c2ccccc2)C(=O)NCc2ccco2)cc1OC	i	0.64	i	-7	i	i	nt	nt	nt
Cc1ccc(SCc2cc(=O)[nH]c(Nc3nc(C)c4ccc(C)cc4n3)n2)cc1	i	0	i	-11	i	i	nt	nt	nt
CCOc1ccccc1CNC(=O)CCCc1cn(C)c2ccccc12	i	-2.8	i	-5	i	i	i	i	i
CN(Cc1ccc(F)cc1)Cc1nc(CCc2ccccc2)no1	i	1.3	i	-13	i	i	i	i	i
